# Source: ChEMBL document CHEMBL4043303, “Development of Novel Melanocortin Receptor Agonists Based on the Cyclic Peptide Framework of Sunflower Trypsin Inhibitor-1” (J Med Chem, 2018)
# What was measured:
# [1] = Solubility of the compound in water at 1 mM; type: physicochemical; conditions: buffer, 1000 µM
# [2] = molecular target: T1, Melanocortin receptor 3 (Homo sapiens, UniProt P41968); assay: Agonist activity at human MC3R expressed in low doxycyclin-treated HEK293 cell membranes assessed as increase in cAMP production after 45 mins by HTRF method; type: functional, cell-based; set-up: concentration or dose not given beside the values
# Outline: (§1)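 T-REx-293 cells stably expressing doxycycline-inducible human MC1R, MC3R or MC4R; expression induced 24 h with 0.1 ng/mL (low) or 10 ng/mL (high, MC4R only) doxycycline. 1000 cells/well in HBSS, 20 mM HEPES pH 7.4, 0.1% BSA, 1 mM IBMX; stimulated at 37 °C. Time-resolved FRET cAMP read-out normalized to NDP-α-MSH maximum.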
# [3] = molecular target: T2, Melanocyte-stimulating hormone receptor (Homo sapiens, UniProt Q01726); assay: Agonist activity at human MC1R expressed in low doxycyclin-treated HEK293 cell membranes assessed as increase in cAMP production after 45 mins by HTRF method; type: functional, cell-based
# [4] = molecular target: T3, Melanocortin receptor 4 (Homo sapiens, UniProt P32245); assay: Agonist activity at human MC4R expressed in low doxycyclin-treated HEK293 cell membranes assessed as increase in cAMP production after 45 mins by HTRF method; type: functional, cell-based; outline: as §1
# [5] = molecular target: Melanocortin receptor 5 (Homo sapiens, UniProt P33032); assay: Displacement of [125I]-NDP-alpha-MSH from human MC5R LBD expressed in HEK293 cell membranes incubated for 16 to 23 hrs in dark by scintillation proximity assay; set-up: concentration or dose not given beside the values; conditions: concentration not given here
# [6] = molecular target: T2, Melanocyte-stimulating hormone receptor; assay: Displacement of [125I]-NDP-alpha-MSH from human MC1R LBD expressed in HEK293 cell membranes incubated for 16 to 23 hrs in dark by scintillation proximity assay; set-up: concentration or dose not given beside the values; conditions: concentration not given here
# [7] = molecular target: T3, Melanocortin receptor 4; assay: Agonist activity at human MC4R expressed in high doxycyclin-treated HEK293 cell membranes assessed as increase in cAMP production after 15 mins by HTRF method; type: functional, cell-based; outline: as §1
# [8] = molecular target: T3, Melanocortin receptor 4; assay: Displacement of [125I]-NDP-alpha-MSH from human MC4R LBD expressed in HEK293 cell membranes incubated for 16 to 23 hrs in dark by scintillation proximity assay; set-up: concentration or dose not given beside the values; conditions: concentration not given here
# [9] = molecular target: T1, Melanocortin receptor 3; assay: Displacement of [125I]-NDP-alpha-MSH from human MC3R LBD expressed in HEK293 cell membranes incubated for 16 to 23 hrs in dark by scintillation proximity assay; set-up: concentration or dose not given beside the values; conditions: concentration not given here
# Melanocortin receptor 5, sequence (P33032 whole entry, the tested form may be a part): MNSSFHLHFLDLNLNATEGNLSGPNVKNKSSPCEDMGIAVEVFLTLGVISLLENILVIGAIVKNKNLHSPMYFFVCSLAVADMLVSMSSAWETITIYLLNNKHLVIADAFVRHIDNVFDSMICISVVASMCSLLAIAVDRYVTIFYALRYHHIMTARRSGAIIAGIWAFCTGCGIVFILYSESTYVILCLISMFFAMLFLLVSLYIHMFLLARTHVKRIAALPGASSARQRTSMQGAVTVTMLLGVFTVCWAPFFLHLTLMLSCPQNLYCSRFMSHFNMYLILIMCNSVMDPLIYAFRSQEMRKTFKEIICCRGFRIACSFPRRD
# T3 sequence (P32245 whole entry, the tested form may be a part): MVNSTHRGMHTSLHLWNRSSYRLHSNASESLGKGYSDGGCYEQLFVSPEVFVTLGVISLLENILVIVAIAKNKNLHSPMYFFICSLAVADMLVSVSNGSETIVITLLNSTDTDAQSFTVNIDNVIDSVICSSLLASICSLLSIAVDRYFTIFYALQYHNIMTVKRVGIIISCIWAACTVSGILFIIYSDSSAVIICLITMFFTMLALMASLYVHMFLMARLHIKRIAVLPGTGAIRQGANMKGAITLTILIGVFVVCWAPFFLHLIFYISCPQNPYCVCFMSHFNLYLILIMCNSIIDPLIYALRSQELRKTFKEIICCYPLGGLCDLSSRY
# T2 sequence (Q01726 whole entry, looked up): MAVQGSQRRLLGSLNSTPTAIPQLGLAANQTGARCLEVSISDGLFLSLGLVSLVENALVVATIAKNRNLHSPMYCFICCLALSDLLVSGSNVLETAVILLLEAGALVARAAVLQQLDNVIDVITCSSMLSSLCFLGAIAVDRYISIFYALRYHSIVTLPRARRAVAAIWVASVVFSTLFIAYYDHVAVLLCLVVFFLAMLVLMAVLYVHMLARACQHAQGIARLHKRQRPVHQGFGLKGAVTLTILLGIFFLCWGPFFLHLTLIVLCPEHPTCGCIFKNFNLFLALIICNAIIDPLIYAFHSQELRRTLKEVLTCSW
# T1 sequence (P41968 whole entry): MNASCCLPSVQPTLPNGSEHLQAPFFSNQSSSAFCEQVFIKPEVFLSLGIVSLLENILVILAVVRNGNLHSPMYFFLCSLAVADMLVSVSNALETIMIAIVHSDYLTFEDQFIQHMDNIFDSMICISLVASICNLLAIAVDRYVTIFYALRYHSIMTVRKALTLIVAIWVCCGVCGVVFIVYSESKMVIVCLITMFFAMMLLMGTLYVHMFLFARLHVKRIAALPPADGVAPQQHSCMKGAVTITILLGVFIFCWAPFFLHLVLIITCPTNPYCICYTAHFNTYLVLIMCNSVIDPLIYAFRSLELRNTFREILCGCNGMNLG
Compound,solubility [1],Activity [2],Activity [3],Activity [4],inhibition [5],inhibition [6],Activity [7],inhibition [8],inhibition [9]
CC[C@H](C)[C@@H]1NC(=O)[C@@H]2CCCN2C(=O)[C@@H]2CCCN2C(=O)[C@H]([C@@H](C)CC)NC(=O)[C@H](CO)NC(=O)[C@H](C)NC(=O)[C@H]([C@@H](C)O)NC(=O)[C@@H]2CSSC[C@H](NC1=O)C(=O)N[C@@H](Cc1c[nH]cn1)C(=O)N[C@H](Cc1ccccc1)C(=O)N(C)[C@@H](CCCNC(=N)N)C(=O)N(C)[C@@H](Cc1c[nH]c3ccccc13)C(=O)N[C@@H](CCCNC(=N)N)C(=O)N2,Soluble,,,,,,,,
CC[C@H](C)[C@@H]1NC(=O)[C@@H]2CCCN2C(=O)[C@@H]2CCCN2C(=O)[C@H]([C@@H](C)CC)NC(=O)[C@H](CO)NC(=O)[C@H](C)NC(=O)[C@H]([C@@H](C)O)NC(=O)[C@@H]2CSSC[C@H](NC1=O)C(=O)N[C@@H](Cc1cnc[nH]1)C(=O)N[C@H](Cc1ccccc1)C(=O)N[C@@H](CCCNC(=N)N)C(=O)N(C)[C@@H](Cc1c[nH]c3ccccc13)C(=O)N[C@@H](CCCNC(=N)N)C(=O)N2,Soluble,,,,,,,,
CC[C@H](C)[C@@H]1NC(=O)[C@@H]2CCCN2C(=O)[C@H](Cc2c[nH]c3ccccc23)NC(=O)[C@H](CCCNC(=N)N)N(C)C(=O)[C@@H](Cc2ccccc2)NC(=O)[C@H](Cc2cnc[nH]2)NC(=O)[C@H]([C@@H](C)O)NC(=O)[C@@H]2CSSC[C@H](NC1=O)C(=O)N[C@@H](Cc1ccccc1)C(=O)N1CCC[C@H]1C(=O)N[C@@H](CC(=O)O)C(=O)NCC(=O)N[C@@H](CCCNC(=N)N)C(=O)N2,Soluble,100%,100%,100%,100%,100%,100%,100%,100%
CC[C@H](C)[C@@H]1NC(=O)[C@@H]2CCCN2C(=O)[C@H](Cc2c[nH]c3ccccc23)NC(=O)[C@H](CCCNC(=N)N)N(C)C(=O)[C@@H](Cc2ccccc2)NC(=O)[C@H](Cc2cnc[nH]2)N(C)C(=O)[C@H]([C@@H](C)O)NC(=O)[C@@H]2CSSC[C@H](NC1=O)C(=O)N[C@@H](Cc1ccccc1)C(=O)N1CCC[C@H]1C(=O)N[C@@H](CC(=O)O)C(=O)NCC(=O)N[C@@H](CCCNC(=N)N)C(=O)N2,Soluble,100%,100%,100%,100%,100%,100%,100%,100%
CC[C@H](C)[C@@H]1NC(=O)[C@@H]2CCCN2C(=O)[C@@H]2CCCN2C(=O)[C@H]([C@@H](C)CC)NC(=O)[C@H](CO)NC(=O)[C@H](C)NC(=O)[C@H]([C@H](C)O)NC(=O)[C@@H]2CSSC[C@H](NC1=O)C(=O)N(C)[C@@H](Cc1cnc[nH]1)C(=O)N[C@H](Cc1ccccc1)C(=O)N[C@@H](CCCNC(=N)N)C(=O)N(C)[C@@H](Cc1c[nH]c3ccccc13)C(=O)N[C@@H](CCCNC(=N)N)C(=O)N2,,100%,100%,100%,100%,100%,100%,100%,100%
CC[C@H](C)[C@@H]1NC(=O)[C@@H]2CCCN2C(=O)[C@@H]2CCCN2C(=O)[C@H]([C@@H](C)CC)NC(=O)[C@H](CO)NC(=O)[C@H](C)NC(=O)[C@H]([C@@H](C)O)NC(=O)[C@@H]2CSSC[C@H](NC1=O)C(=O)N(C)[C@@H](Cc1cnc[nH]1)C(=O)N[C@H](Cc1ccccc1)C(=O)N(C)[C@@H](CCCNC(=N)N)C(=O)N(C)[C@@H](Cc1c[nH]c3ccccc13)C(=O)N[C@@H](CCCNC(=N)N)C(=O)N2,Soluble,,,,,,,,
CC[C@H](C)[C@@H]1NC(=O)[C@@H]2CCCN2C(=O)[C@@H]2CCCN2C(=O)[C@H]([C@@H](C)CC)NC(=O)[C@H](CO)NC(=O)[C@H](C)NC(=O)[C@H]([C@@H](C)O)NC(=O)[C@@H]2CSSC[C@H](NC1=O)C(=O)N(C)[C@@H](Cc1cnc[nH]1)C(=O)N[C@H](Cc1ccccc1)C(=O)N[C@@H](CCCNC(=N)N)C(=O)N[C@@H](Cc1c[nH]c3ccccc13)C(=O)N[C@@H](CCCNC(=N)N)C(=O)N2,Soluble,,,,,,,,
CC[C@H](C)[C@@H]1NC(=O)[C@@H]2CCCN2C(=O)[C@@H]2CCCN2C(=O)[C@H]([C@@H](C)CC)NC(=O)[C@H](CO)NC(=O)[C@H](C)NC(=O)[C@H]([C@H](C)O)NC(=O)[C@@H]2CSSC[C@H](NC1=O)C(=O)N(C)[C@@H](Cc1cnc[nH]1)C(=O)N[C@H](Cc1ccccc1)C(=O)N[C@@H](CCCNC(=N)N)C(=O)N[C@@H](Cc1c[nH]c3ccccc13)C(=O)N[C@@H](CCCNC(=N)N)C(=O)N2,,100%,100%,100%,100%,100%,100%,100%,100%
CC[C@H](C)[C@@H]1NC(=O)[C@@H]2CCCN2C(=O)[C@@H]2CCCN2C(=O)[C@H]([C@@H](C)CC)NC(=O)[C@H](CO)NC(=O)[C@H](C)NC(=O)[C@H]([C@@H](C)O)NC(=O)[C@@H]2CSSC[C@H](NC1=O)C(=O)N[C@@H](Cc1cnc[nH]1)C(=O)N[C@H](Cc1ccccc1)C(=O)N[C@@H](CCCNC(=N)N)C(=O)N[C@@H](Cc1c[nH]c3ccccc13)C(=O)N[C@@H](CCCNC(=N)N)C(=O)N2,Soluble,,,,,,,,
CC[C@H](C)[C@@H]1NC(=O)[C@@H]2CCCN2C(=O)[C@@H]2CCCN2C(=O)[C@H]([C@@H](C)CC)NC(=O)[C@H](CO)NC(=O)[C@H](C)NC(=O)[C@H]([C@@H](C)O)NC(=O)[C@@H]2CSSC[C@H](NC1=O)C(=O)N[C@@H](Cc1cnc[nH]1)C(=O)N[C@H](Cc1ccccc1)C(=O)N(C)[C@@H](CCCNC(=N)N)C(=O)N[C@@H](Cc1c[nH]c3ccccc13)C(=O)N[C@@H](CCCNC(=N)N)C(=O)N2,Soluble,,,,,,,,
CC[C@H](C)[C@@H]1NC(=O)[C@@H]2CCCN2C(=O)[C@@H]2CCCN2C(=O)[C@H]([C@@H](C)CC)NC(=O)[C@H](CO)NC(=O)[C@H](C)NC(=O)[C@H]([C@H](C)O)NC(=O)[C@@H]2CSSC[C@H](NC1=O)C(=O)N(C)[C@@H](Cc1cnc[nH]1)C(=O)N[C@H](Cc1ccccc1)C(=O)N(C)[C@@H](CCCNC(=N)N)C(=O)N(C)[C@@H](Cc1c[nH]c3ccccc13)C(=O)N[C@@H](CCCNC(=N)N)C(=O)N2,,100%,100%,100%,100%,100%,100%,100%,100%
CC[C@H](C)[C@@H]1NC(=O)[C@@H]2CCCN2C(=O)[C@@H]2CCCN2C(=O)[C@H]([C@@H](C)CC)NC(=O)[C@H](CO)NC(=O)[C@H](C)NC(=O)[C@H]([C@H](C)O)NC(=O)[C@@H]2CSSC[C@H](NC1=O)C(=O)N(C)[C@@H](Cc1cnc[nH]1)C(=O)N[C@H](Cc1ccccc1)C(=O)N(C)[C@@H](CCCNC(=N)N)C(=O)N[C@@H](Cc1c[nH]c3ccccc13)C(=O)N[C@@H](CCCNC(=N)N)C(=O)N2,,100%,100%,100%,100%,100%,100%,100%,100%
CC[C@H](C)[C@@H]1NC(=O)[C@@H]2CCCN2C(=O)[C@@H]2CCCN2C(=O)[C@H]([C@@H](C)CC)NC(=O)[C@H](CO)NC(=O)[C@H](C)NC(=O)[C@H]([C@@H](C)O)NC(=O)[C@@H]2CSSC[C@H](NC1=O)C(=O)N(C)[C@@H](Cc1cnc[nH]1)C(=O)N[C@H](Cc1ccccc1)C(=O)N(C)[C@@H](CCCNC(=N)N)C(=O)N[C@@H](Cc1c[nH]c3ccccc13)C(=O)N[C@@H](CCCNC(=N)N)C(=O)N2,Soluble,,,,,,,,
CC[C@H](C)[C@@H]1NC(=O)[C@@H]2CCCN2C(=O)[C@@H]2CCCN2C(=O)[C@H]([C@@H](C)CC)NC(=O)[C@H](CO)NC(=O)[C@H](C)NC(=O)[C@H]([C@H](C)O)NC(=O)[C@@H]2CSSC[C@H](NC1=O)C(=O)N[C@@H](Cc1cnc[nH]1)C(=O)N[C@H](Cc1ccccc1)C(=O)N[C@@H](CCCNC(=N)N)C(=O)N(C)[C@@H](Cc1c[nH]c3ccccc13)C(=O)N[C@@H](CCCNC(=N)N)C(=O)N2,,100%,100%,100%,100%,100%,100%,100%,100%
CC[C@H](C)[C@@H]1NC(=O)[C@@H]2CCCN2C(=O)[C@@H]2CCCN2C(=O)[C@H]([C@@H](C)CC)NC(=O)[C@H](CO)NC(=O)[C@H](C)NC(=O)[C@H]([C@@H](C)O)NC(=O)[C@@H]2CSSC[C@H](NC1=O)C(=O)N(C)[C@@H](Cc1cnc[nH]1)C(=O)N[C@H](Cc1ccccc1)C(=O)N[C@@H](CCCNC(=N)N)C(=O)N(C)[C@@H](Cc1c[nH]c3ccccc13)C(=O)N[C@@H](CCCNC(=N)N)C(=O)N2,Soluble,,,,,,,,
